Rows were chosen to be rich in hits. Some 4.9% of all compounds tested hit in one or more screens of this group.
STAT3 blocker = inhibitors of IL-6 induced STAT3 signaling | U3A cells, IL-6 STAT3-luciferase reporter, luminescence; host cell line lacks STAT1 | inhibition, % at 5.5 µM | 190,000 tested, 0.89% active;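 active means inhibition above the mean inhibition across all screened compounds plus 3 SD, cut at about 44% in these data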;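 further: 0% = DMSO only wells and 100% = 100 µM nifuroxazide control wells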
APP 5'UTR act = APP 5'UTR luciferase reporter activation; 190,000 tested, 1% active; SH-SY5Y APP 5'UTR luciferase reporter, luminescence; zero percent = DMSO vehicle wells; AID 1276; activation, % at 2 µM;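 active means activation above a set limit, based on mean plus 3 SD of controls, cut at about 140% in these data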
STAT1 activator = increases IFN-gamma driven STAT1 reporter signal | NIH 3T3 STAT1-luciferase reporter, luminescence; 100% = IFN-gamma alone, no compound | activation (% of control), % at 5.5 µM | AID 932 | 200,000 tested, 2.6% active;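 active means activation above the screen-wide mean activation plus 3 SD, cut at about 130% in these data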;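 further: raw ratio to IFN-gamma control signal so 100% means no change and 0% no light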
NF-kB expr up = compounds increasing NF-kB expression in human neuronal cells. NF-kB reporter expression; hits give high values. fold change at 12.5 µM. 190,000 tested, 1.6% active. AID 1239; in the data active means fold change above about 3.3
STAT1 blocker = STAT1 signaling inhibition | NIH 3T3 STAT1-luciferase reporter, IFN-gamma, luminescence | inhibition, % at 5.5 µM | 200,000 tested, 0.35% active | AID 920;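 active means inhibition above a set limit, the mean inhibition across all tested compounds plus 3 SD, cut at about 34% in these data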;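 further: 0% = IFN-gamma with DMSO and 100% = IFN-gamma with 300 µM nifuroxazide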
STAT3 activator = activators of IL-6 induced STAT3 signaling; U3A cells, IL-6 STAT3-luciferase reporter, luminescence; 100% = signal with IL-6 EC80 alone; activation (% of control), % at 5.6 µM; 190,000 tested, 0.91% active; AID 871;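 active means activation above the screen-wide mean of compound activation plus 3 SD, cut at about 130% in these data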;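 further: 0% = background luminescence of wells with medium and substrate only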
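Material: STAT1-lacking human U3A cells, STAT3 luciferase reporter | Benchmarks: IL-6-only wells as 100% reference | Probe or stimulus: IL-6 (33 ng/mL) | Timing: Compound 1 h, then IL-6 6 h at 37 °C | Detection: Luminescence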
STAT1 activ conf = STAT1 activation, confirmation assay; shares compounds with STAT1 activator; NIH 3T3 STAT1-luciferase reporter, IFN-gamma potentiation, luminescence; 100% = IFN-gamma EC80 alone, no compound; activation (% of control), % at 5.7 µM; 1,200 tested, 97% active; AID 1262;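 active means activation above a set limit carried over from the earlier primary STAT1 screen, cut at about 140% in these data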;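 further: simple ratio to median IFN-gamma plus DMSO wells so 0% means no light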
NFkB act = counter-screen for STAT1 activators: NF-kappaB activation | AID 1306 | 1,200 tested, 43% active | shares compounds with STAT1 activator | HEK293T NF-kB luciferase reporter, TNF-alpha stimulated, luminescence; 100% = TNF-alpha with vehicle only | activation (% of control), % at 5.7 µM;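 active means activation above the mean of solvent-only control wells plus 3 SD, set per campaign, cut at about 130% in these data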;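 further: TNF-alpha given at a submaximal dose yielding about 80% of full reporter signal; values are well signal over median control so 100% means no change and 0% no light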
STAT3 act 2 = counter-screen for STAT1 activators: human STAT3 activation; shares compounds with STAT1 activator; U3A cells STAT3-luciferase reporter, IL-6, luminescence; cells lack STAT1; 100 = IL-6 alone, no compound effect; activation (% of control), % at 5.7 µM; 1,200 tested, 46% active;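 active means activation above the solvent-only control well mean plus 3 SD, set per plate batch, cut at about 110% in these data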;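 further: 0% = no luminescence and 100% = median IL-6 plus DMSO wells; higher means more STAT3 reporter activation so hits are non-selective activators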
An asterisk follows results filed as active; / = not tested or not shown.

SMILES | STAT3 blocker | APP 5'UTR act | STAT1 activator | NF-kB expr up | STAT1 blocker | STAT3 activator | STAT1 activ conf | NFkB act | STAT3 act 2
CC(=Nc1ccccc1)C1=C(O)COC1=O | 5 | 5 | 106 | 1.2 | -7 | 102 | / | / | /
COc1ccc(NC(=O)CN(C)C2CCCCC2)c([N+](=O)[O-])c1 | 3 | -3 | 96 | 1.2 | 5 | 99 | / | / | /
c1ccc(-n2cnc3cc(NCc4cccs4)ccc32)cc1 | 5 | 205* | 169* | 0.72 | -76 | 99 | 249* | 133* | 106
COc1ccc(Nc2nc3ccccc3s2)cc1 | 5 | 164* | 159* | 7.2* | -61 | 98 | 224* | 143* | 106
COc1ccc(NC(=O)/C(Cl)=C(/Cl)S(=O)Cc2ccccc2Cl)cn1 (stereo not drawn) | 18 | -94 | 346* | 0.31 | -268 | 87 | 292* | 65 | 133*
COCCNC(=O)COc1ccc(Br)cc1Cl | 3 | 0 | 99 | 1.1 | 1 | 98 | / | / | /
Cn1nc(C(=O)NC(C)(C)C)c2ccccc21 | -10 | -13 | 100 | 1.1 | 1 | 106 | / | / | /
O=C(c1cc(COc2c(F)cccc2F)on1)N1CCC(c2ccccc2Cl)C1 (stereo not drawn) | -7 | 22 | 120 | 1.9 | -25 | 112 | / | / | /
CC(=O)Cc1nsc(Nc2ccc(C)cc2)n1 | -6 | 92 | 156* | 3.1 | -62 | 108 | 190* | 137* | 122*
CC(C)(C)n1ncc2c(=O)n(CC(=O)NCc3ccc(F)cc3)cnc21 | -4 | 169* | 160* | 3.5* | -65 | 105 | 199* | 119 | 127*
O=C(NC(=S)Nc1ccc2c(c1)OCCO2)c1cccc(Br)c1 | -12 | 91 | 153* | 4.8* | -59 | 113 | 176* | 133* | 118*
CCC(C)(C)NC(=S)Nc1ccc(-c2nc3ccc(C)cc3s2)cc1 | 21 | 173* | 177* | 2.5 | -86 | 82 | 200* | 130 | 107
Cc1cccc(NC(=O)c2ccccc2OCC(=O)N2CCCC2)c1C | 5 | 17 | 100 | 0.88 | -4 | 100 | / | / | /
Cn1nccc1C(=O)N1CCc2c([nH]c3ccccc23)C1c1ccc(F)cc1 (stereo not drawn) | -8 | 1 | 99 | 0.86 | -1 | 109 | / | / | /
Cc1cccc(-c2noc(Cc3ccc(Cl)cc3)n2)c1 | -2 | 30 | 114 | 1.8 | -15 | 106 | / | / | /
c1ccc(-c2cn3nc(-c4ccccc4)cnc3n2)cc1 | 9 | 172* | 155* | 4.1* | -60 | 91 | 212* | 124 | 105
c1ccc(CSCc2cn3ccccc3n2)cc1 | 5 | 105 | 153* | 5.1* | -59 | 97 | 168* | 132 | 111*
CCC(C)NC(=O)Cn1c(=O)sc2ccccc21 (stereo not drawn) | -5 | 12 | 102 | 1 | -2 | 106 | / | / | /
O=C1CC(c2ccco2)Sc2nc3ccccc3n21 (stereo not drawn) | -21 | 13 | 122 | 1.5 | -24 | 119 | / | / | /
Cc1ccsc1C(=O)NNC(=O)C1C2C=CC(C2)C1C(=O)O (stereo not drawn) | -1 | 154* | 184* | 1.4 | -96 | 103 | 131* | 125 | 106
Cc1c(Cl)c([N+](=O)[O-])nn1CC(=O)NC12CC3CC(CC(C3)C1)C2 | -4 | 9 | 104 | 0.83 | -4 | 103 | / | / | /
CCOC(=O)c1c(C)[nH]c(C(=O)CSc2ccccc2)c1C | 39 | 160* | 154* | 3.6* | -55 | 71 | 234* | 113 | 98
Cc1ccccc1Nc1nc(N)nc(CSc2ccc(F)cc2)n1 | 5 | 168* | 156* | 6* | -65 | 101 | 195* | 127 | 125*
Cc1ccc(N2CC(C(=O)O)CC2=O)cc1 (stereo not drawn) | -1 | 3 | 104 | 1.4 | -3 | 101 | / | / | /
